Experiments:
[1] = Plasma concentration of LY-354740 in rats after oral administration of compound at a dose of 5 mg equiv 1/kg at 0.5 hr; type: ADME; details: rat
Outline: (§1)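 Male Fischer 344 rats (190–250 g), fasted overnight, food returned ~4 h postdose; single oral dose of prodrug molar-equivalent to 5 mg/kg parent, in pH 2.5 20 mM KHPO₄. Blood drawn at 0.5, 1 and 3 h; plasma stored at –20 °C or below until analysis. Three plasma samples per time point; parent and prodrug measured.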

[2] = Plasma concentration of LY-354740 in rats after oral administration of compound at a dose of 5 mg equiv 1/kg at 1 hr; type: ADME; details: rat; outline: as §1
[3] = Plasma concentration of LY-354740 in rats after oral administration of compound at a dose of 5 mg equiv 1/kg at 3 hr; type: ADME; details: rat; outline: as §1
[4] = test system: Caco-2; test: Inhibition of radiolabeled glycylsarcosine (Gly-Sar) uptake into Caco-2 cells done for 15 min at 37 degree C with compound; type: functional, cell-based; details: Homo sapiens, Caco-2, 0.25 h
[5] = Inhibition of radiolabeled glycylsarcosine (Gly-Sar) uptake into chinese hamster ovary cells transfected with human PepT1 (CHO/hPepT1) done for 5-20 min at 37 degree C with compound; type: functional, cell-based; details: Cricetulus griseus
[6] = Area under concentration of compound in rats at a dose of 5 mg equiv 1/kg; type: ADME; details: rat, in vivo; outline: as §1
[7] = Plasma concentration of the prodrug and LY-354740 against the metabotropic glutamate receptor in rats after an oral dose of corresponding prodrug in 5 mg equiv 1/kg at 3 houre; type: ADME; details: rat; outline: as §1
[8] = test system: Rattus norvegicus; test: Minimally effective dose for suppression of startle in rat fear-potentiated startle assay, p.o.; Range = 0.3-3.0 mg/kg; type: functional; details: po, read-out: MED
[9] = test system: Rattus norvegicus; test: Duration of suppression of compound in rat fear-potentiated startle assay at an oral dose of 3.0 mg/kg; Range = 8-24 h; type: functional
[10] = target: Metabotropic glutamate receptor 2 (Homo sapiens, UniProt Q14416); test: Inhibition of [3H]LY-341,495 binding to recombinant human mGlu2 receptors
Sequence of Metabotropic glutamate receptor 2 (Homo sapiens, UniProt Q14416) (Q14416 whole entry): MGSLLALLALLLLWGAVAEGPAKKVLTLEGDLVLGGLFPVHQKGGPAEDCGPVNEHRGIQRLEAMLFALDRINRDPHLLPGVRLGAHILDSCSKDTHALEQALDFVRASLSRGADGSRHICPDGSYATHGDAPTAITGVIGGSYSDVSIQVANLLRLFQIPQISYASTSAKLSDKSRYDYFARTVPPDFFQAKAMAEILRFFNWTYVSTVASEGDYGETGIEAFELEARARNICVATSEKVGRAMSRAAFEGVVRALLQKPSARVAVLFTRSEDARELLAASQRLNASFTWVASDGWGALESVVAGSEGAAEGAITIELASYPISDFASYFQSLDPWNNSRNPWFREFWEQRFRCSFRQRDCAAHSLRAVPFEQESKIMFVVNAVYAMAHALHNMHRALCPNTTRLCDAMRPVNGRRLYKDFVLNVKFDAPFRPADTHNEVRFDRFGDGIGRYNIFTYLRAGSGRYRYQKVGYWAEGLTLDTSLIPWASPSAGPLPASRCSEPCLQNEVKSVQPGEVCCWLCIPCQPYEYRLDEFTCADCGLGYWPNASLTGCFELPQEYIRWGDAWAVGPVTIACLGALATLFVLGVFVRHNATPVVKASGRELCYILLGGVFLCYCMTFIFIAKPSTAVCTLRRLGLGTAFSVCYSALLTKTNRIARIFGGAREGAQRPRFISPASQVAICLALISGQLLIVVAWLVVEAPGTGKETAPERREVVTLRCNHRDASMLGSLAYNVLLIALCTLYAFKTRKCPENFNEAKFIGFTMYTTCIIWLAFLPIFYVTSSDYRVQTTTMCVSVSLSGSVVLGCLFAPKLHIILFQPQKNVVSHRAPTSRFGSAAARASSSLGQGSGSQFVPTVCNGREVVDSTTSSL

[11] = target: Metabotropic glutamate receptor 3 (Homo sapiens, UniProt Q14832); test: Inhibition of [3H]LY-341,495 binding to recombinant human mGlu3 receptors
Sequence of Metabotropic glutamate receptor 3 (Q14832 whole entry): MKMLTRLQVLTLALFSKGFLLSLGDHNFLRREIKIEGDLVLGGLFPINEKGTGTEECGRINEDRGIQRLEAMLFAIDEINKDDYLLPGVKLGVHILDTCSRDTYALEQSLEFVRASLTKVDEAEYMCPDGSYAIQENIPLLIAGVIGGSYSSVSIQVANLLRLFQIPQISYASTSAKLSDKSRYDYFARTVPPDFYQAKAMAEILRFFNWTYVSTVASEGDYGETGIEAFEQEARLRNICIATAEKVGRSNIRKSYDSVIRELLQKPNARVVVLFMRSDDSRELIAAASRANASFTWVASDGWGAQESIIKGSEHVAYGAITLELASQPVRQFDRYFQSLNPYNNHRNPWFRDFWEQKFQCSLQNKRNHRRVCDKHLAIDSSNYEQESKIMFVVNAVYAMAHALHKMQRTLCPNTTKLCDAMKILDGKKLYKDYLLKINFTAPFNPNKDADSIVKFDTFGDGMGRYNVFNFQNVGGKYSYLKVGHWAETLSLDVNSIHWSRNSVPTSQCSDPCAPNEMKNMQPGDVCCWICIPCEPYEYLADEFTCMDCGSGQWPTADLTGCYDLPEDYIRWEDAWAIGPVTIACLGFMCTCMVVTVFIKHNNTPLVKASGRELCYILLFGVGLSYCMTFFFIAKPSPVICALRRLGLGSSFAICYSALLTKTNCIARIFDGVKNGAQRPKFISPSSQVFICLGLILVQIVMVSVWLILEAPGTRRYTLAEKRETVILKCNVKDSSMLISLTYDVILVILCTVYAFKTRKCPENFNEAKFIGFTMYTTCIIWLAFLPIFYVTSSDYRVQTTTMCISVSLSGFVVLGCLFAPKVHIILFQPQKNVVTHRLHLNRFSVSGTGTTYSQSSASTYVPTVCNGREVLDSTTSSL

[12] = test system: Rattus norvegicus; test: Onset of suppression of startle of compound in rat fear-potentiated startle assay at an oral dose of 3.0 mg/kg; type: functional
[13] = test system: Rattus norvegicus; test: Onset of suppression of startle of compound in rat fear-potentiated startle assay at an oral dose of 0.01 and 0.1 mg/kg; type: functional
Outline: (§2)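 Fed rats dosed orally. Three-day protocol: day 1 baseline startle (30 × 120 dB), groups of n = 8. Day 2 conditioning: 10 light (5 s)–shock (0.5 mA, 500 ms) pairings. Day 3, 24 h later: 20 noise-alone and 20 light+noise trials. Compound given at set pretreatment times before testing. Diazepam 0.6 mg/kg ip, 30 min pre-test, as positive control. MED = lowest dose with p < 0.05 versus control.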

[14] = target: Metabotropic glutamate receptor 2 (Rattus norvegicus, UniProt P31421); test: Inhibition of [3H]LY-341,495 binding to mGlu2 receptors of rat brain
Sequence of Metabotropic glutamate receptor 2 (Rattus norvegicus, UniProt P31421) (P31421 whole entry): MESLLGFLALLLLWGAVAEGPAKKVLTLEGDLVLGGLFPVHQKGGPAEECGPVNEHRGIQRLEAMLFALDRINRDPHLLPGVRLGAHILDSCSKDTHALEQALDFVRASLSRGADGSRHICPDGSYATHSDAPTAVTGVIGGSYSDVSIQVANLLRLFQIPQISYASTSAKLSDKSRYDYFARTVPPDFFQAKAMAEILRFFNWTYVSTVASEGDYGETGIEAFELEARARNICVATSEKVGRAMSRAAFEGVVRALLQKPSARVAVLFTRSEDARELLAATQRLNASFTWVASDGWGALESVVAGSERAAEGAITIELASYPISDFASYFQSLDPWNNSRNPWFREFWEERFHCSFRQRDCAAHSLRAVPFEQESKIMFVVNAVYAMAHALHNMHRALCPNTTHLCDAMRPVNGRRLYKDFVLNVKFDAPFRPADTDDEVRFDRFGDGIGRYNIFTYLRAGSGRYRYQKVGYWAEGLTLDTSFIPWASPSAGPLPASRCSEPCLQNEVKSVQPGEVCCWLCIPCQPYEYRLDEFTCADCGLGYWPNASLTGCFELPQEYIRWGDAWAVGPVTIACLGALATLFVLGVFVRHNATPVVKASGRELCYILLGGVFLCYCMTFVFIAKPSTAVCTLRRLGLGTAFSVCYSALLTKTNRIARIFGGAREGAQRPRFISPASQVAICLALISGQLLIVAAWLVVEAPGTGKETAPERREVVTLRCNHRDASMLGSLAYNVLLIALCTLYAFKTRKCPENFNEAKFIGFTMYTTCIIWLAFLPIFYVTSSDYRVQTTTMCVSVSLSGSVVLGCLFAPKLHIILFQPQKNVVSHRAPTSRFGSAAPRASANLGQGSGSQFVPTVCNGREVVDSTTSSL

[15] = test system: Rattus norvegicus; test: Minimally effective dose for suppression of startle in rat fear-potentiated startle assay, p.o.; type: functional; details: po, read-out: MED; outline: as §2
[16] = test system: Rattus norvegicus; test: Duration of suppression of compound in rat fear-potentiated startle assay at an oral dose of 0.1 mg/kg; type: functional; outline: as §2
[17] = test system: Rattus norvegicus; test: Duration of suppression of compound in rat fear-potentiated startle assay at an oral dose of 0.01 mg/kg; Range = 4-8 h; type: functional; outline: as §2

Structure (SMILES)	Plasma concentration [1]	Plasma concentration [2]	Plasma concentration [3]	IC50 [4]	IC50 [5]	further results
Cl.N[C@@H](CO)C(=O)N[C@@]1(C(=O)O)CC[C@H]2[C@H](C(=O)O)[C@H]21	1497 ng/mL	1365 ng/mL	–	–	–	–
CC(C)[C@H](NC(=O)[C@]1(N)CC[C@H]2[C@H](C(=O)O)[C@H]21)C(=O)O	10 ng/mL	17 ng/mL	10 ng/mL	–	–	–
CC[C@H](C)[C@H](NC(=O)[C@]1(N)CC[C@H]2[C@H](C(=O)O)[C@H]21)C(=O)O	18 ng/mL	34 ng/mL	20 ng/mL	–	–	–
Cl.N[C@@H](Cc1ccc(O)cc1)C(=O)N[C@@]1(C(=O)O)CC[C@H]2[C@H](C(=O)O)[C@H]21	1915 ng/mL	2163 ng/mL	–	–	–	–
CC(C)C[C@H](NC(=O)[C@]1(N)CC[C@H]2[C@H](C(=O)O)[C@H]21)C(=O)O	450 ng/mL	798 ng/mL	919 ng/mL	> 10000 µM	620 µM	AUC [6]: 21300 ng·h/mL
C[C@H](N)C(=O)N[C@@H](C)C(=O)N[C@@]1(C(=O)O)CC[C@H]2[C@H](C(=O)O)[C@H]21.Cl	3620 ng/mL	1554 ng/mL	734 ng/mL	7290 µM	2880 µM	–
CC[C@H](C)[C@H](N)C(=O)N[C@@]1(C(=O)O)CC[C@H]2[C@H](C(=O)O)[C@H]21.Cl	2009 ng/mL	1457 ng/mL	2032 ng/mL	–	–	–
Cl.O=C(O)[C@H]1[C@@H]2CC[C@@](NC(=O)[C@@H]3CCCN3)(C(=O)O)[C@@H]21	319 ng/mL	455 ng/mL	–	–	–	Plasma concentration [7]: 670 ng/mL
N[C@@]1(C(=O)N[C@@H](Cc2ccccc2)C(=O)O)CC[C@H]2[C@H](C(=O)O)[C@H]21	20 ng/mL	45 ng/mL	10 ng/mL	2680 µM	1540 µM	AUC [6]: 11400 ng·h/mL
CC(C)C[C@H](NC(=O)[C@]1(NC(=O)[C@H](C)N)CCC2C1[C@H]2C(=O)O)C(=O)O (stereo not given in full)	44 ng/mL	26 ng/mL	55 ng/mL	3050 µM	1340 µM	–
CC(C)C[C@H](N)C(=O)N[C@@]1(C(=O)O)CC[C@H]2[C@H](C(=O)O)[C@H]21.Cl	4488 ng/mL	4323 ng/mL	1152 ng/mL	5010 µM	1430 µM	AUC [6]: 0 ng·h/mL
N[C@@]1(C(=O)N[C@@H](CO)C(=O)O)CC[C@H]2[C@H](C(=O)O)[C@H]21	36 ng/mL	–	53 ng/mL	–	–	–
CSCC[C@H](N)C(=O)N[C@@]1(C(=O)O)CC[C@H]2[C@H](C(=O)O)[C@H]21.Cl	3720 ng/mL	2107 ng/mL	–	–	–	–
C[C@@H](N)C(=O)N[C@@]1(C(=O)O)CC[C@H]2[C@H](C(=O)O)[C@H]21.Cl	81 ng/mL	191 ng/mL	525 ng/mL	> 10000 µM	6660 µM	–
N[C@@]1(C(=O)NCC(=O)O)CC[C@H]2[C@H](C(=O)O)[C@H]21	19 ng/mL	–	–	–	–	–
CC(C)C[C@@H](N)C(=O)N[C@@]1(C(=O)O)CC[C@H]2[C@H](C(=O)O)[C@H]21.Cl	1478 ng/mL	894 ng/mL	877 ng/mL	6310 µM	1700 µM	–
Cl.N[C@@H](Cc1ccccc1)C(=O)N[C@@]1(C(=O)O)CC[C@H]2[C@H](C(=O)O)[C@H]21	1710 ng/mL	2763 ng/mL	1274 ng/mL	420 µM	520 µM	AUC [6]: 194 ng·h/mL
N[C@@]1(C(=O)N[C@@H](Cc2ccc(O)cc2)C(=O)O)CC[C@H]2[C@H](C(=O)O)[C@H]21	30 ng/mL	44 ng/mL	124 ng/mL	–	–	–
CC(C)[C@H](N)C(=O)N[C@@]1(C(=O)O)CC[C@H]2[C@H](C(=O)O)[C@H]21.Cl	2387 ng/mL	2124 ng/mL	1136 ng/mL	–	–	–
Cl.NCCCC[C@H](N)C(=O)N[C@@]1(C(=O)O)CC[C@H]2[C@H](C(=O)O)[C@H]21	74 ng/mL	147 ng/mL	246 ng/mL	–	–	–
Cl.NCC(=O)N[C@@]1(C(=O)O)CC[C@H]2[C@H](C(=O)O)[C@H]21	1707 ng/mL	1992 ng/mL	–	–	–	–
N[C@@]1(C(=O)O)CC[C@H]2[C@H](C(=O)O)[C@H]21	–	–	–	> 10000 µM	> 19000 µM	minimal effective dose [8]: 3 mg/kg; Duration [9]: 24 h; Ki [10]: 0.0847 µM; Ki [11]: 0.126 µM; Onset [12]: <=1 hr
CSCC[C@H](NC(=O)[C@]1(N)CC[C@H]2[C@H](C(=O)O)[C@H]21)C(=O)O	602 ng/mL	808 ng/mL	889 ng/mL	–	–	AUC [6]: 16600 ng·h/mL
C[C@H](N)C(=O)N[C@@]1(C(=O)O)CC[C@H]2[C@H](C(=O)O)[C@H]21.Cl [TALAGLUMETAD HYDROCHLORIDE]	3732 ng/mL	3381 ng/mL	1770 ng/mL	300 µM	120 µM	Onset [13]: <=1 hr; Ki [14]: > 10 µM; minimal effective dose [15]: 0.01 mg/kg; Duration [16]: >=24 hr; Duration [17]: 8 h; Ki [10]: > 10 µM; Ki [11]: > 10 µM; AUC [6]: 0 ng·h/mL
